# Source: ChEMBL document CHEMBL2010792, “Novel glycolipid TLR2 ligands of the type Pam2Cys-α-Gal: synthesis and biological properties” (Eur J Med Chem, 2012)
# The source made the active and inactive calls. The calls are words filed in the database; no cut-off is given here.
# Test system: NKT
# Assay: Immunostimulatory activity in activated NKT cells assessed as induction of IFNgamma production
# Type: functional, cell-based
# Conditions: not given
row,SMILES,Activity
1,CCCCCCCCCCCCCCCC(=O)OC[C@H](CSC[C@H](N)C(=O)NCCO[C@H]1O[C@@H]([C@H](O)CO)[C@H](O)[C@H]1O)OC(=O)CCCCCCCCCCCCCCC,inactive
2,CCCCCCCCCCCCCCCC(=O)OC[C@H](CSC[C@H](N)C(=O)N[C@@H](C)C(=O)NCC(=O)O)OC(=O)CCCCCCCCCCCCCCC,inactive

# Organism: Mus musculus
# Assay: Immunostimulatory activity in BALB/c mouse B cells assessed as induction of cell proliferation after 3 days by [3H]-thymidine incorporation assay
# Type: functional
# Conditions: not given
# How it was run: (§1)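 B cells were purified from female BALB/c spleens by negative selection (anti-CD11b, GR1, CD4 and CD8 mAbs plus magnetic beads; >90% B cells) and seeded at 1×10^5/well. Culture was in RPMI 1640 with 10% FCS, gentamicin, 10 mM HEPES and 0.05 mM 2-mercaptoethanol, across increasing agonist doses. [3H]-thymidine was added at 48 h and cells harvested 18 h later. Stimulation index = mean cpm stimulated / unstimulated; triplicates.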
row,SMILES,Activity
1,CCCCCCCCCCCCCCCC(=O)OC[C@H](CSC[C@H](N)C(=O)NCCO[C@H]1O[C@@H]([C@H](O)CO)[C@H](O)[C@H]1O)OC(=O)CCCCCCCCCCCCCCC,Dose-dependent effect
2,CCCCCCCCCCCCCCCC(=O)OC[C@H](CSC[C@H](N)C(=O)N[C@@H](C)C(=O)NCC(=O)O)OC(=O)CCCCCCCCCCCCCCC,Dose-dependent effect

# Target: Toll-like receptor 2 (Homo sapiens) (UniProt O60603)
# Sequence (O60603 whole entry): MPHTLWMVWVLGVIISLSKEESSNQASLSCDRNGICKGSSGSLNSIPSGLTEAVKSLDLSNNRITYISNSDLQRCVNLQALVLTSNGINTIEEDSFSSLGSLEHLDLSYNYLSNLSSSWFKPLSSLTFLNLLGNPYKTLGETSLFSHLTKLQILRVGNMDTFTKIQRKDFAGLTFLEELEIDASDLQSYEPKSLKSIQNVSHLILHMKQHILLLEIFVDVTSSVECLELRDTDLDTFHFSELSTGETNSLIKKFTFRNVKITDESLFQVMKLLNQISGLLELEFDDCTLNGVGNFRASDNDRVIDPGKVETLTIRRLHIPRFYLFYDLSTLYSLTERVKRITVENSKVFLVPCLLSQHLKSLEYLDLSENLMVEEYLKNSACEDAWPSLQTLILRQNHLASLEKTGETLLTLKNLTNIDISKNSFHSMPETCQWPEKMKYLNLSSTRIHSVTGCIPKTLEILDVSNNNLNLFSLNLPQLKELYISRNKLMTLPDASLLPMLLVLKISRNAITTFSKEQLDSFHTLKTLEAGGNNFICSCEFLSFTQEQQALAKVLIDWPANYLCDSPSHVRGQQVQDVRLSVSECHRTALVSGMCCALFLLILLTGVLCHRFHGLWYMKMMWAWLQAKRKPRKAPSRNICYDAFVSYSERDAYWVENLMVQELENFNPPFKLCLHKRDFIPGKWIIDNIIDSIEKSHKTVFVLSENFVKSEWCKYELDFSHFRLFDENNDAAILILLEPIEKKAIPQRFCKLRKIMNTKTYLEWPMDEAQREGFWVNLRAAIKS
# Assay: Agonist activity at TLR2 in human THP1-Blue-CD14 cells transfected with pSEAP-NF-kappaB assessed as secreted embryonic alkaline phosphatase activity treated with PBS containing 2% DMSO formulation after 19 hrs by quanti-blue colorimetric assay
# Type: functional, cell-based
# Conditions: THP-1
row,SMILES,Activity
1,CCCCCCCCCCCCCCCC(=O)OC[C@H](CSC[C@H](N)C(=O)NCCO[C@H]1O[C@@H]([C@H](O)CO)[C@H](O)[C@H]1O)OC(=O)CCCCCCCCCCCCCCC,Active
2,CCCCCCCCCCCCCCCC(=O)OC[C@H](CSC[C@H](N)C(=O)N[C@@H](C)C(=O)NCC(=O)O)OC(=O)CCCCCCCCCCCCCCC,Active

# Target: Toll-like receptor 2 (Homo sapiens) (UniProt O60603)
# Assay: Agonist activity at TLR2 in human HEK-Blue-2 cells
# Type: functional, cell-based
# Conditions: not given
row,SMILES,Activity
1,CCCCCCCCCCCCCCCC(=O)OC[C@H](CSC[C@H](N)C(=O)NCCO[C@H]1O[C@@H]([C@H](O)CO)[C@H](O)[C@H]1O)OC(=O)CCCCCCCCCCCCCCC,Active
2,CCCCCCCCCCCCCCCC(=O)OC[C@H](CSC[C@H](N)C(=O)N[C@@H](C)C(=O)NCC(=O)O)OC(=O)CCCCCCCCCCCCCCC,Active

# Organism: Mus musculus
# Assay: Immunostimulatory activity in BALB/c mouse B cells assessed as induction of cell proliferation at 0.001 ug/ml after 3 days by [3H]-thymidine incorporation assay relative to Pam3CAG
# Type: functional
# Conditions: not given
# How it was run: as §1
row,SMILES,Activity
1,CCCCCCCCCCCCCCCC(=O)OC[C@H](CSC[C@H](N)C(=O)NCCO[C@H]1O[C@@H]([C@H](O)CO)[C@H](O)[C@H]1O)OC(=O)CCCCCCCCCCCCCCC,Active

# Test system: not listed separately
# Assay: Induction of dendritic cell maturation in mouse D1 cells assessed as upregulation of CD40, CD54, CD80 and CD86 expression at 2.5 ug/ml after 48 hrs by flow cytometry in presence of polymyxin B
# Type: functional, cell-based
# Conditions: not given
# How it was run: (§2)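 D1 cells were kept in IMDM with 10% heat-decomplemented FCS, penicillin (100 IU/mL), 2 mM L-glutamine and GM-CSF (20 ng/mL). They were seeded at 2×10^5 cells/mL for 48 h, then given fresh medium with compound (DMSO/PBS 2/98) plus polymyxin B, except LPS wells, for 48 h. Cells were harvested in PBS with 2 mM EDTA, stained 20 min at 4 °C and analysed by flow cytometry.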
row,SMILES,Activity
1,CCCCCCCCCCCCCCCC(=O)OC[C@H](CSC[C@H](N)C(=O)NCCO[C@H]1O[C@@H]([C@H](O)CO)[C@H](O)[C@H]1O)OC(=O)CCCCCCCCCCCCCCC,Active
2,CCCCCCCCCCCCCCCC(=O)OC[C@H](CSC[C@H](N)C(=O)N[C@@H](C)C(=O)NCC(=O)O)OC(=O)CCCCCCCCCCCCCCC,Active

# Target: Toll-like receptor 2 (Homo sapiens) (UniProt O60603)
# Assay: Agonist activity at TLR2 in human THP1-Blue-CD14 cells transfected with pSEAP-NF-kappaB assessed as secreted embryonic alkaline phosphatase activity treated with PC/PG/Chol liposomes formulation at 0.1 uM after 19 hrs by quanti-blue colorimetric assay in presence of anti-mTLR2 antibody
# Type: functional, cell-based
# Conditions: THP-1
# How it was run: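 TLR2 in THP1-Blue-CD14 cells was neutralised with an anti-mTLR2 monoclonal antibody (100 ng/well) for 10 min before liposome-formulated agonist was added. Cells were incubated 19 h at 37 °C, and SEAP in supernatant was read by Quanti-Blue colorimetry (2 h, 37 °C, OD 595 nm). Activity was compared with cells lacking antibody; triplicates.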
row,SMILES,Activity
1,CCCCCCCCCCCCCCCC(=O)OC[C@H](CSC[C@H](N)C(=O)NCCO[C@H]1O[C@@H]([C@H](O)CO)[C@H](O)[C@H]1O)OC(=O)CCCCCCCCCCCCCCC,Active
2,CCCCCCCCCCCCCCCC(=O)OC[C@H](CSC[C@H](N)C(=O)N[C@@H](C)C(=O)NCC(=O)O)OC(=O)CCCCCCCCCCCCCCC,Active

# Organism: Mus musculus
# Assay: Immunostimulatory activity in BALB/c mouse splenocytes assessed as induction of cell proliferation up to 1000 ng/ml after 3 days by [3H]-thymidine incorporation assay
# Type: functional
# Conditions: Splenocyte
# How it was run: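 Spleen cells from female BALB/c mice (2×10^5/well) were cultured with agonist at 0–1000 ng/mL in RPMI 1640 containing 10% FCS, gentamicin, 10 mM HEPES and 0.05 mM 2-mercaptoethanol. [3H]-thymidine was added after 48 h, with harvest 18 h later. Result is a stimulation index (mean cpm stimulated / unstimulated) from triplicate wells.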
row,SMILES,Activity
1,CCCCCCCCCCCCCCCC(=O)OC[C@H](CSC[C@H](N)C(=O)NCCO[C@H]1O[C@@H]([C@H](O)CO)[C@H](O)[C@H]1O)OC(=O)CCCCCCCCCCCCCCC,Active
2,CCCCCCCCCCCCCCCC(=O)OC[C@H](CSC[C@H](N)C(=O)N[C@@H](C)C(=O)NCC(=O)O)OC(=O)CCCCCCCCCCCCCCC,Active

# Test system: not listed separately
# Assay: Induction of dendritic cell maturation in mouse D1 cells assessed as upregulation of CD40, CD54, CD80 and CD86 expression at 2.5 ug/ml after 48 hrs by flow cytometry relative to Pam2CAG
# Type: functional, cell-based
# Conditions: not given
# How it was run: as §2
row,SMILES,Activity
1,CCCCCCCCCCCCCCCC(=O)OC[C@H](CSC[C@H](N)C(=O)NCCO[C@H]1O[C@@H]([C@H](O)CO)[C@H](O)[C@H]1O)OC(=O)CCCCCCCCCCCCCCC,Active

# Organism: Mus musculus
# Assay: Immunostimulatory activity in BALB/c mouse splenocytes assessed as induction of IL-6 secretion after 30 hrs by double-sandwich ELISA
# Type: functional
# Conditions: Splenocyte
# How it was run: (§3)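 BALB/c splenocytes (2×10^5/well) were exposed to increasing agonist doses in supplemented RPMI 1640. Supernatants were collected at 30 h, stored at −20 °C, and assayed by double-sandwich ELISA. Values are pg/mL, mean of duplicates; detection limit 15 pg/mL for both IL-6 and TNF-α.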
row,SMILES,Activity
1,CCCCCCCCCCCCCCCC(=O)OC[C@H](CSC[C@H](N)C(=O)NCCO[C@H]1O[C@@H]([C@H](O)CO)[C@H](O)[C@H]1O)OC(=O)CCCCCCCCCCCCCCC,Dose-dependent effect
2,CCCCCCCCCCCCCCCC(=O)OC[C@H](CSC[C@H](N)C(=O)N[C@@H](C)C(=O)NCC(=O)O)OC(=O)CCCCCCCCCCCCCCC,Dose-dependent effect

# Test system: NKT
# Assay: Immunostimulatory activity in activated NKT cells assessed as induction of cell proliferation in presence of mAb directed CD1d molecules
# Type: functional, cell-based
# Conditions: not given
row,SMILES,Activity
1,CCCCCCCCCCCCCCCC(=O)OC[C@H](CSC[C@H](N)C(=O)NCCO[C@H]1O[C@@H]([C@H](O)CO)[C@H](O)[C@H]1O)OC(=O)CCCCCCCCCCCCCCC,Active
2,CCCCCCCCCCCCCCCC(=O)OC[C@H](CSC[C@H](N)C(=O)N[C@@H](C)C(=O)NCC(=O)O)OC(=O)CCCCCCCCCCCCCCC,Active

# Organism: Mus musculus
# Assay: Immunostimulatory activity in BALB/c mouse splenocytes assessed as induction of TNFalpha secretion after 30 hrs by double-sandwich ELISA
# Type: functional
# Conditions: Splenocyte
# How it was run: as §3
row,SMILES,Activity
1,CCCCCCCCCCCCCCCC(=O)OC[C@H](CSC[C@H](N)C(=O)NCCO[C@H]1O[C@@H]([C@H](O)CO)[C@H](O)[C@H]1O)OC(=O)CCCCCCCCCCCCCCC,Dose-dependent effect
2,CCCCCCCCCCCCCCCC(=O)OC[C@H](CSC[C@H](N)C(=O)N[C@@H](C)C(=O)NCC(=O)O)OC(=O)CCCCCCCCCCCCCCC,Dose-dependent effect

# Test system: not listed separately
# Assay: Induction of dendritic cell maturation in mouse D1 cells assessed as upregulation of CD40, CD54, CD80 and CD86 expression at 2.5 ug/ml after 48 hrs by flow cytometry relative to Pam3CAG
# Type: functional, cell-based
# Conditions: not given
# How it was run: as §2
row,SMILES,Activity
1,CCCCCCCCCCCCCCCC(=O)OC[C@H](CSC[C@H](N)C(=O)NCCO[C@H]1O[C@@H]([C@H](O)CO)[C@H](O)[C@H]1O)OC(=O)CCCCCCCCCCCCCCC,Active

# Organism: Mus musculus
# Assay: Immunostimulatory activity in BALB/c mouse B cells assessed as induction of cell proliferation at 0.001 ug/ml after 3 days by [3H]-thymidine incorporation assay relative to Pam2CAG
# Type: functional
# Conditions: not given
# How it was run: as §1
row,SMILES,Activity
1,CCCCCCCCCCCCCCCC(=O)OC[C@H](CSC[C@H](N)C(=O)NCCO[C@H]1O[C@@H]([C@H](O)CO)[C@H](O)[C@H]1O)OC(=O)CCCCCCCCCCCCCCC,Active

# Target: Toll-like receptor 2 (Homo sapiens) (UniProt O60603)
# Assay: Agonist activity at TLR2 in human THP1-Blue-CD14 cells transfected with pSEAP-NF-kappaB assessed as secreted embryonic alkaline phosphatase activity after 19 hrs by quanti-blue colorimetric assay relative to 0.1 uM of Pam2CAG
# Type: functional, cell-based
# Conditions: THP-1
# How it was run: (§4)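 THP1-Blue-CD14 cells were grown in RPMI 1640 with glucose (4.5 mg/mL) and 10% endotoxin-free FBS at 37 °C, 5% CO2. They were plated at 1.5×10^6 cells/mL and exposed to compounds formulated in PC/PG/Chol liposomes for 19 h at 37 °C. Supernatant was then mixed with Quanti-Blue reagent for 2 h at 37 °C and OD read at 595 nm. Controls were LPS (positive) and blank PC/PG/cholesterol (80/20/50) liposomes (negative); triplicates.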
row,SMILES,Activity
1,CCCCCCCCCCCCCCCC(=O)OC[C@H](CSC[C@H](N)C(=O)NCCO[C@H]1O[C@@H]([C@H](O)CO)[C@H](O)[C@H]1O)OC(=O)CCCCCCCCCCCCCCC,Active

# Test system: NKT
# Assay: Immunostimulatory activity in activated NKT cells assessed as induction of IL-4 production
# Type: functional, cell-based
# Conditions: not given
row,SMILES,Activity
1,CCCCCCCCCCCCCCCC(=O)OC[C@H](CSC[C@H](N)C(=O)NCCO[C@H]1O[C@@H]([C@H](O)CO)[C@H](O)[C@H]1O)OC(=O)CCCCCCCCCCCCCCC,inactive
2,CCCCCCCCCCCCCCCC(=O)OC[C@H](CSC[C@H](N)C(=O)N[C@@H](C)C(=O)NCC(=O)O)OC(=O)CCCCCCCCCCCCCCC,inactive

# Target: Toll-like receptor 2 (Homo sapiens) (UniProt O60603)
# Assay: Agonist activity at TLR2 in human THP1-Blue-CD14 cells transfected with pSEAP-NF-kappaB assessed as secreted embryonic alkaline phosphatase activity treated with PC/PG/Chol liposomes formulation after 19 hrs by quanti-blue colorimetric assay
# Type: functional, cell-based
# Conditions: THP-1
# How it was run: as §4
row,SMILES,Activity
1,CCCCCCCCCCCCCCCC(=O)OC[C@H](CSC[C@H](N)C(=O)NCCO[C@H]1O[C@@H]([C@H](O)CO)[C@H](O)[C@H]1O)OC(=O)CCCCCCCCCCCCCCC,Active
2,CCCCCCCCCCCCCCCC(=O)OC[C@H](CSC[C@H](N)C(=O)N[C@@H](C)C(=O)NCC(=O)O)OC(=O)CCCCCCCCCCCCCCC,Active

# Target: Toll-like receptor 2 (Homo sapiens) (UniProt O60603)
# Assay: Agonist activity at TLR2 in human THP1-Blue-CD14 cells transfected with pSEAP-NF-kappaB assessed as secreted embryonic alkaline phosphatase activity after 19 hrs by quanti-blue colorimetric assay relative to 10 uM of Pam3CAG
# Type: functional, cell-based
# Conditions: THP-1
# How it was run: as §4
row,SMILES,fold change (FC)
1,CCCCCCCCCCCCCCCC(=O)OC[C@H](CSC[C@H](N)C(=O)NCCO[C@H]1O[C@@H]([C@H](O)CO)[C@H](O)[C@H]1O)OC(=O)CCCCCCCCCCCCCCC,100
